Sequences and labels used below:
B1: tRNA (parent)
chain: GUUCCGUUGGCGUAAUGGUAACGCGUCUCCCUCCUAAGGAGAAGACUGCGGGUUCGAGUCCCGUACGGAACG

Variants at the floor of the assay were thinned out.

The variants in this series derive from B1. The series can be described thus: yeast fitness relative to wild type (ratio to wild type); higher = fitter; tRNA-Arg(CCU), competitive growth, 37 C, YPD. In outline: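 The tRNA-Arg(CCU) gene variants were made by chemical synthesis with a 3% per-site mutation rate at 69 sites and inserted at the native genomic locus of Saccharomyces cerevisiae. After pooling, the strains were competed in YPD at 37°C for 24 hours in six parallel replicates. Gene amplicons from the start population and each end population were read by 100-nucleotide paired-end sequencing, and Darwinian fitness relative to wild type was taken from genotype frequency changes. Genotypes needed ≥ 100 starting reads, and estimates < 0.5 were set to 0.5.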
For GUUCCGAUGGCGUAAUGGUAACGCGUCUCCCCGCUAAGGAGAAGACUGCGGGUUCGAGUCCCGUACGGAACG, the yeast fitness is ≤ 0.5. In the case of GUUCCGUUGGCGUAAUAGUAACGCGUCUCCCUCCUCUGGAGACGAUUGGAGGUUCGAGUCCCGUACGGAACG it was 0.59; in that of GUUCAGUUGGCGUAAUGGAAACGCGUCUCCCUCCUAAGGAGAAGACUGCGGGUUCGAGUCCAGUACGGUACG, ≤ 0.5; in that of GUUCUGUUGGCGAAAUGGUAACGCGUGUCCCUCCUAAGGAGAAGACUGCGGGUUCGAGUCCCGUACGGAACG, 0.557.

As to GCUCCGUUGGCAUAGUGGUAACGCGUCUCCCUCCUAAGGAGAAGACUGCGGGUUCGAGUCCCGUACGGAACG, the yeast fitness is ≤ 0.5. As for GUUCCGUUGGCGUAAUGGUAAGGCGUCUCCCUCCUAAGGAGCAGACUGCGGGUUCGAGUCCUGUACGGAACG, the yeast fitness amounted to 0.52. Take GUUCCGUUGGCGUAAUGCUAAUGCGUCUCCCUCGUAAGGAGAUGACUGCGGGUUCGAGUCCCGUACGGAACG: the yeast fitness was ≤ 0.5. On to GUUCCGUUGGCGUUAUGGUAACGCGUCUCGCUCCUAAGGAGAAGACUGCGGGUUUGAGUCCCGUACGGAACG, for which the yeast fitness is ≤ 0.5. For GUUCCGUUGGCGUACUGGUAACGCGUCUCCCUCCUUAGGAGAAGACUGCGGGUUCGAGUCCCGAACGGAACG the value was ≤ 0.5; for GUUCCGUUGGCGUAAUGGUAACGCGUCUUACUCCUAAGGAGAAGACUGCGGGUUCGAGUCCCGUACGGAACG, 0.744; for GUUCCGUUGGCGUAGUGGUAACGCGUCUCCCUCCUAAGCCGAAGACUGCGGGUUCGAGUCCCGUACGGAACG, 0.622. For GUUCCAUUGGCGUAAUGGUAACGCGUCUCCCUCCUAAGGAGAAGACUGCGGGUUAGAGUCCCGUACAGAACG the value was 0.534. For GUUUCGUUGGCGUAAUGGUAACGCGUCUCCCUCCUAAGGAGAAGAUUGCGGGUUCGAGUCCUGUACGGAACG the value was 0.806; for GUUCCGUUGGCGUAAGGGUAACGCGGCUACCUCCUAAGGAGAAGACUGCGGGUUCGCGUCCCGUACGGAACG, ≤ 0.5; for GUUCCGUUGGCGUAAUGGUAACGCGUCUCGCUCCUACGGAGGAGACUGCGGGUUCGUGUCCCGUACGGAACG, 1.01. With GCUCCGUUGGCGUCAUGGUAACGCGUCUCCCUCCUAAGAAGAAGACUGCGGGUUCGAGUCCCGUACGGAACG, the yeast fitness was ≤ 0.5. In the case of GUUCCGUUGGCGUAAUGGUAACGCGUCUCCCUCUUAAGGAGAAGACUGCGGGUUCGAGUCCCGUACGGAACG it was 0.707. Consider GUUCCGUUGGCGUAAUGGUAACGCGUCUCACUCCUAAAGAGAAGACUGCGGGUUAGAGUCCCGUCCGGAACG, for which the yeast fitness stood at 0.58. For GUUCCGUUGGCGUAAUGGUAACGCGUCUACCCCCUAAGGAGAAGACUGCGGGUUCGAGUCCCGUACGGAACG the value was 0.618; for GUUCCGUUGGCGUAAUGGUAACGCGUCUCCCUCCUAAGGAGAAGACUGCGGGUUCGAAUCCCGGACGGAACG, 1.01; for GUUCCGUUGGCGUAAUGGUAACGCGUCUCCCUCGUAAGGGGAAGAGUGAGGGUUCGAGUCCCGUAAGGUACG, ≤ 0.5. In the case of GUUCCGUUCGCGUAAUGGUAACGCGUCUCCCUCCUAAGGAGAAAACUGCGGGUUCGAGUCCCGUACGGAACG it was 0.673. Take GUUCUGUUGGCGUAAUGGUAACGCGUCUCCCUCCUAAGGAGAAGACUGCGGCUUCGAGUCCCGUACGGAACG: the yeast fitness turned out to be 0.622. For GUUCCGUUGGCGUAAUGGUAACGCGUUUCCCUCCUAAGGAGAAGACUGCGGGUUCGAGUCCAGUACGGAACG the value was 0.764; for GAUCCGUUGGCGUAAUGGUAACGCGUCUCCCUCCUAAGGAGAAGCCUGCGGGUUCGAGUCCCGUUCGGAACG, 0.624; for GUUCCGCUGGCGUAAUGGUAACGCGUCUCCCUCCUAAGGAGAAGACUGGGGGUUCGAGUCCCGUACGGCACG, 0.58. In the case of GUUCCGUUGGCGUAAUGGUAACGCGUCUCCCUCCUACGGAGAAGACUGCGGGUUGAAGUCCCGUACGGCACG it was ≤ 0.5; in that of GUUCCGUUGGCGUAAUGGUAACGCGUCUCCCUCCAAAGGAGAAGACUGCGGGCUCGCGUCCCGUACGGAACG, ≤ 0.5.

GUUCCGUUGGAGUAAUGGUAACGCGUCUCCCUCCUAAGGAGAAGACUGCGAGUUCGAGACCCGUACGGAACG: the yeast fitness was ≤ 0.5.

For the variant GUUCCGUUGGUGUAAUGGUAACGCGUCUCUCUCCUAAGGACAAGACUGCGGGUUCGAGUCCCGUACGGAACG, the yeast fitness is ≤ 0.5. For GGUCCGUUGGAGUAAUGGUAACGAGACUCCCUCCUAAGGAGAACACUGCGGGUUCGAGUCCCGUACGGAGCG the value was ≤ 0.5; for GUUCCGUUGGCGUAAUGGUAACGCGUCUCCCUCGUAAGGAGAAGACUGCGGGUUCGAGUCCCGUACGGAGCG, 0.586; for GUUCCGUUGGCGUAAUGGUAACGCGUCUCCGUCCUAAGGUGAAGACUGCGGGUUCGAGUCCCGUACGGAACG, 0.998. Consider GUUCCGUUGGCGUAAUGCUAACGCGUCUCCCUCCUAAGGAGAAGACUGCGGGUUCGAGUUCCGUACGGAUCG, for which the yeast fitness was ≤ 0.5. In the case of GUUCCGUUGGCGUAAUGGUAACGCGUCUCACUCCUAAGGAGAAGCUUGCGGGUUCGCGUCCCGUACGGAACG it was ≤ 0.5; in that of GUUCUGUUGGCGUAAUGGUAACGCGUCUCCCUCCUGAGGAGAAGACUGCGCGUUCGAGUCCCGUACGGAACG, ≤ 0.5; in that of GUUCCGUUAGCGUAAUGGUAACGCGUCUCCCUCCUAAGGAGAAGACUCCGGGGUCGAGUCCCGUACGGAACG, ≤ 0.5.

These data come from the RNAGym collection of RNA variant scans (doi:10.1126/science.aae0568).
